ATG4B inh – blocks human ATG4B protease cleavage of LC3 substrate | hit rate 0.51% among 340,000 | ATG4B cleavage of LC3-PLA2, NBD-HPC fluorescence, 1 h | inhibition, % at 8.33 µM | AID 504462; in the data active = inhibition above about 40%
NadD block – inhibitors of Staphylococcus aureus NadD | hit rate 0.78% among 360,000 | purified NadD enzyme, colorimetric absorbance read-out | AID 602399 | inhibition, % at 20 µM; in the data active = inhibition above about 26%
GRIN3A LBD mod – modulates the human NR3A ligand-binding domain; hit rate 2.5% among 340,000; NR3A LBD differential scanning fluorimetry, Tm shift; 0% = protein alone, 100% = glycine-bound protein; Tm shift relative to glycine control, % at 25 µM;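 active = melting temperature shift of at least 10% of the positive control shift, at one fixed dose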
UCH37 inh – blocks the human deubiquitinase UCH37; inhibition, % (no concentration beside the values); purified proteasome/UCH37, Ub-AMC cleavage fluorescence; AID 588478; Q9Y5K5; hit rate 0.33% among 330,000;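 active = mean inhibition over replicate wells above about 20%, limit read from the data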
Target sequence (Q9Y5K5 whole entry, looked up): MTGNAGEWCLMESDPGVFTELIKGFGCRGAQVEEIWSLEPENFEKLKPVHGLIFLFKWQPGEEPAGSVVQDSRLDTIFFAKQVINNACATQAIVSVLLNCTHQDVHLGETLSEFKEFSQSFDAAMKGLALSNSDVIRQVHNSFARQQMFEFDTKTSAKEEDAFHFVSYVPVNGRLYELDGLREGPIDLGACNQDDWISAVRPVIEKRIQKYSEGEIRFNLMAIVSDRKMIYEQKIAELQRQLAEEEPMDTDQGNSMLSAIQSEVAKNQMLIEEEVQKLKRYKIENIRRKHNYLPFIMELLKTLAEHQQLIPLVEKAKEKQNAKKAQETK
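Material: human UCH37 enzyme supplied as purified proteasome complex / Amount: 0.15 nM proteasome as dispensed / Buffer or medium: pH 7.4 Tris-HCl (50 mM) with ovalbumin, ATP-MgCl2, DTT / Times: preincubation 30 min, reaction 25 min, room temperature / Technique: AMC fluorescence from Ub-AMC cleavage, excitation 355 nm, emission 460 nm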
SENP1 inh – SENP1 (human) catalytic domain inhibition; Q9P0U3; recombinant SENP1 catalytic domain, CyPet-SUMO1-YPet FRET cleavage; inhibition, % at 10 µM; hit rate 0.21% among 360,000; AID 624204;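 active = inhibition at least 30% at 10 µM, raw YFP signal under a set limit, fluorescence ratio 0.5 to 1.5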
Target sequence (Q9P0U3 419-644 limits assumed): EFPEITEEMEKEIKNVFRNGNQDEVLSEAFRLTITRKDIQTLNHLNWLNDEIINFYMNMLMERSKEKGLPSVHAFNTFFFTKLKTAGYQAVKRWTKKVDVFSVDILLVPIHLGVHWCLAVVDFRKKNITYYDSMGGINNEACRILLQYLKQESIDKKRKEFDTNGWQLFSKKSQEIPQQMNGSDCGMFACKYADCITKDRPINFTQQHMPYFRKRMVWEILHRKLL
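Controls: no-enzyme wells low, DMSO-plus-enzyme wells high control. Test system: human recombinant His6-tagged SENP1 catalytic domain enzyme. Reagent: SFCypet-SUMO1-SFYpet FRET protein substrate, 25 nM final. Doses: one dose per compound, 10 µM, 0.5% DMSO. Detection: FRET, CFP and YFP emission. Timing: 50 min reaction at room temperature.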
Hits are given with their value; n = inactive; x = not tested or not shown. The list is not random: actives were taken first. Their share in the collection is about 3.6%.

SMILES | ATG4B inh | NadD block | GRIN3A LBD mod | UCH37 inh | SENP1 inh
Oc1ccc2c(c1)oc1cc(O)ccc12 | n | n | 18 | n | n
O=C(NCCO)C(=O)NCC1OCCCN1S(=O)(=O)c1cc(F)ccc1F (stereo not drawn) | n | n | 136 | n | n
Cc1ccc(C(=O)NN=Cc2ccc(-c3ccc(Cl)cc3)o2)cn1 | x | x | x | n | x
COc1ccc(C=NNC(=O)c2cccc([N+](=O)[O-])c2)cc1OS(=O)(=O)c1ccccc1 | x | x | x | n | x
COc1ccc2cc(CN(Cc3cccnc3)Cc3nnnn3Cc3ccccc3)c(=O)[nH]c2c1 | n | x | n | n | x
O=C(c1ccsc1)N1CCCC(Nc2ccc(F)c(F)c2)C1 (stereo not drawn) | n | n | n | n | n
COc1ccc(C=NNC(=O)c2cnccn2)c(OC)c1OC | x | x | x | n | x
COc1ccc(S(=O)(=O)N(C)C[C@H]2Oc3c(NC(=O)CCC(F)(F)F)cccc3C(=O)N([C@H](C)CO)C[C@@H]2C)cc1 | n | n | 10.4 | n | n
CCc1nnc(NC(=O)Cc2c[nH]c3ccccc23)s1 | n | n | n | n | n
COc1ccccc1N=Nc1ccc(O)c2ncccc12 | n | 31 | n | n | n
O=C(NN=Cc1ccc2c(c1)OCO2)c1cc(-c2ccccc2Cl)nc2ccccc12 | x | x | x | n | x
COCCNC(=O)C(=O)NN=Cc1ccccc1C(F)(F)F | x | x | x | n | x
Cc1ccsc1C=NNC(=O)c1cccc(S(=O)(=O)Nc2ccccc2Cl)c1 | x | x | x | n | x
O=C1OC(c2ccccc2)(c2ccc3cc(O)ccc3c2)c2ccccc21 (stereo not drawn) | n | n | 10 | n | n
O=C(Nc1cccc(Cl)c1)Nc1cccc(Cl)c1 | n | n | 33 | n | n
c1ccc(-n2nnnc2NCCc2c[nH]c3ccccc23)cc1 | n | n | 12 | n | n
CC(=O)Nc1cccc(-c2csc(Nc3cc(C)ccn3)n2)c1 | n | n | 10.0 | n | n
O=c1c2c3c(sc2n(CCN2CCCC2)c(=O)n1Cc1ccco1)CCCCC3 | n | n | n | n | n
CN(C)C=Nc1ncc(C(=O)c2ccc(-c3ccccc3)cc2)s1 | x | x | x | n | x
CCOc1cccc(-c2c(C(=O)N/N=C(\C)c3ccccn3)nnn2-c2nonc2N)c1 | n | n | 30.6 | x | n
COc1ccc(CCCC(=O)NN=Cc2ccccc2OC)cc1 | x | x | x | n | x
C/C(=N/NC(=O)CNC(=O)c1cccs1)c1ccc(Cl)cc1 | n | n | 20.8 | x | n
O=C(/C=C/c1ccc(O)c(O)c1)c1ccc(S(=O)(=O)N2CCCCCC2)cc1 | n | n | 22.5 | n | n
NS(=O)(=O)c1ccc(NC(CNS(=O)(=O)c2ccccc2)c2ccccc2)cc1 (stereo not drawn) | n | n | n | n | n
Nc1c(C(=O)NCC2CCCO2)sc2nc3c(c(-c4ccco4)c12)CC/C3=C\c1ccco1 (stereo not drawn) | 49.4 | 93.0 | n | n | n
SMILES | ATG4B inh | NadD block | GRIN3A LBD mod | UCH37 inh | SENP1 inh
Oc1cc(OCc2ccccc2)ccc1-c1[nH]ncc1-c1ccccc1 | n | n | 16.7 | n | n
CCOC(=O)c1[nH]c2ccc(Cl)cc2c1NC(=O)/C=C/c1ccc2c(c1)OCO2 | n | n | 21.6 | n | n
CCc1ccc(C(=O)COC(=O)CNC(=O)Cc2ccccc2)cc1 | n | n | n | x | n
O=C(COc1ccccc1/C=C1\SC(=S)NC1=O)Nc1ccc(F)cc1 | n | n | 13.7 | n | n
CCCOc1ccc(/C=N/Nc2ccccc2[N+](=O)[O-])c(O)c1 | n | n | n | x | n
CC(=O)c1ccc(NC(=O)CSc2ccsc2[N+](=O)[O-])cc1 | n | n | 11.8 | n | n
CC1CCCN(C(=O)c2ccc3c(=O)n4nc(Nc5ccccc5)sc4nc3c2)C1 (stereo not drawn) | x | n | x | x | n
Fc1ccccc1C=NNC(=S)Nc1ccc(Cl)cc1Cl | x | x | x | n | x
Cn1nc(CC(=O)NCc2ccc(C(F)(F)F)cc2)c2ccccc2c1=O | n | n | n | n | n
C(=Nn1cnnc1)c1cccnc1 | x | x | x | n | x
CC(O)c1cccc(NC(=O)Nc2cccc(NC(=O)Nc3cccc(C(C)O)c3)c2)c1 (stereo not drawn) | n | n | 27 | n | n
O=C(Cc1ccc([N+](=O)[O-])cc1)c1ccccc1 | n | n | n | n | n
CC(C)C(=O)Nc1ccc(NC(=S)NC(=O)c2cc3ccccc3o2)cc1 | n | n | 17 | n | n
N/C(=N\OC(=O)/C=C/c1ccccc1)c1cccnc1 | n | n | 20 | n | n
CCCCCCOc1ccc(OCC(O)CN2C(=O)NC(C)(C)C2=O)cc1 (stereo not drawn) | n | n | 14 | n | n
CN(CCCS(=O)(=O)[O-])c1ccc(/C=C/c2ccc3ccccc3[n+]2C)cc1 | n | n | n | n | n
CN1C(=O)c2ccc(NC(=O)c3cccc4ccccc34)cc2C1=O | n | n | 17.5 | n | n
O=C(NC1CC1)c1c[nH]c2ccc(S(=O)(=O)Nc3cccc(C(F)(F)F)c3)cc2c1=O | n | n | 11.4 | n | n
O=[N+]([O-])c1ccc2cn[nH]c2c1 | n | n | 14.3 | n | n
COc1ccc(CC(=O)NN=C/C=C/c2cccc([N+](=O)[O-])c2)cc1OC | x | x | x | n | x
FC(F)Sc1ccc(N=C2NN=C(c3ccc4c(c3)OCCO4)CS2)cc1 | n | n | 15 | n | n
Cc1nc(NC(=O)COc2ccccc2)sc1C(=O)Nc1cccc(Cl)c1 | n | n | n | n | n
CC(=O)N(N=Cc1cccc(C)c1)c1nc(-c2ccc(Br)cc2)cs1 | x | x | x | n | x
CC(CC(=O)NCc1ccco1)=NNC(=O)Cc1ccc(Cl)cc1 | x | x | x | 32.4 | x
O=C(O)CC1S/C(=N/N=C/C=C/c2ccccc2[N+](=O)[O-])NC1=O (stereo not drawn) | n | n | n | x | n
SMILES | ATG4B inh | NadD block | GRIN3A LBD mod | UCH37 inh | SENP1 inh
COc1ccc(S(=O)(=O)NCC2CCCO2)cc1NC(=O)c1ccccc1 (stereo not drawn) | n | n | n | n | n
Cc1csc(NC(=O)Nc2cccc(Cl)c2)n1 | n | n | 28 | n | n
O=C(C[n+]1ccc(C=NO)cc1)NCc1ccccc1 | x | x | x | n | x
COc1ccc(-n2nnc3c(=O)n(CC(=O)N4CCCc5ccccc54)cnc32)cc1 | n | n | 11.5 | n | n
Cc1cc(C(=O)Nc2cccc(C(=O)O)c2)c(C)o1 | n | n | n | n | n
Cc1ccc(S(=O)(=O)NN=Cc2cc3c(cc2Br)OCO3)cc1 | x | x | x | n | x
Cc1coc2c1C(=O)C(=O)c1c-2ccc2c(C)cccc12 | n | 34 | n | n | n
NC(=O)c1ccc(C(F)(F)F)n(Cc2ccc(Cl)cc2)c1=O | n | n | n | n | n
O=S(=O)(c1cccc(C(F)(F)F)c1)c1ccc(O)cn1 | n | n | 11.0 | n | n
Cc1ccc([N+](=O)[O-])cc1S(=O)(=O)NCCc1c(C)[nH]c2c(C)cccc12 | n | n | 33.0 | n | n

Bioassay records from PubChem.
